# ChEMBL document CHEMBL1154352, “Toll-like receptor 7 selective synthetic oligoribonucleotide agonists: synthesis and structure-activity relationship studies” (J Med Chem, 2009)
# Calls of active or inactive are those of the source. The calls are words filed in the database; no cut-off is given here.
# Experiments:
# [1] = biological target: T1, Toll-like receptor 7 (Homo sapiens) (UniProt Q9NYK1); assay: Activation of human TLR7 expressed in HEK293XL assessed as induction of NF-kappaB activity by reporter gene assay
# T1 sequence (whole entry): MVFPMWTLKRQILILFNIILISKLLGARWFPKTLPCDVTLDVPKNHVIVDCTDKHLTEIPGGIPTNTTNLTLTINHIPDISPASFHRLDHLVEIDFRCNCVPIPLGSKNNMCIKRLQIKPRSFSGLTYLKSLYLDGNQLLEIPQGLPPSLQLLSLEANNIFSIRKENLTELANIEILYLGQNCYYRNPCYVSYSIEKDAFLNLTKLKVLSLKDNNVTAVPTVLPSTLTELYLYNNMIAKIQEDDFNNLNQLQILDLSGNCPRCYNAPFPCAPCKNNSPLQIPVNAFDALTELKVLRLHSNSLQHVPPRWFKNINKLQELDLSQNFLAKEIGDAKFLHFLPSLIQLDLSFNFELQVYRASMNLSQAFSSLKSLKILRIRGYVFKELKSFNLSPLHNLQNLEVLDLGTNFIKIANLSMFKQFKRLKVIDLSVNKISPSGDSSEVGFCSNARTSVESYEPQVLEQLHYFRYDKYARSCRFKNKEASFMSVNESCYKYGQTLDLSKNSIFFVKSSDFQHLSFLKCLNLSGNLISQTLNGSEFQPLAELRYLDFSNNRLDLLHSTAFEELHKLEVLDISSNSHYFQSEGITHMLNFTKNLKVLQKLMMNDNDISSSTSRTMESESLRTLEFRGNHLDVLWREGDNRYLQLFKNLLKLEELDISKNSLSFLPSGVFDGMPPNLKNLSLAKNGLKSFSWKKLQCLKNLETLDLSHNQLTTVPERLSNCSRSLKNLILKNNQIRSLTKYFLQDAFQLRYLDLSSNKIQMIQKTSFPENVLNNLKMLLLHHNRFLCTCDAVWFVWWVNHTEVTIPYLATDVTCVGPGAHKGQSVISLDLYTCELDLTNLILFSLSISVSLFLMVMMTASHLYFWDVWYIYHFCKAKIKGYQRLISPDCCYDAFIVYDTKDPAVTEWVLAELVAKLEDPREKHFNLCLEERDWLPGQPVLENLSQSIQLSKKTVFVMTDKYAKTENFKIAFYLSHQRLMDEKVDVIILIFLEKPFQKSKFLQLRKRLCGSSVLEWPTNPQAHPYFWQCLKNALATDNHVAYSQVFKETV
# In short: (§1)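 HEK293 cells stably expressing human TLR7 or TLR8, transiently transfected with SEAP reporter plasmid; medium replaced, SIMRA compounds added, 18 h incubation. Supernatant SEAP measured by QuantiBlue; expressed as fold increase in NF-κB activity over PBS control. Tabulated data at 50 μg/mL, representative of three independent experiments.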
# [2] = biological target: T2, Toll-like receptor 8 (Homo sapiens) (UniProt Q9NR97); assay: Activation of human TLR8 expressed in HEK293XL assessed as induction of NF-kappaB activity by reporter gene assay; in short: as §1
# T2 sequence (whole entry): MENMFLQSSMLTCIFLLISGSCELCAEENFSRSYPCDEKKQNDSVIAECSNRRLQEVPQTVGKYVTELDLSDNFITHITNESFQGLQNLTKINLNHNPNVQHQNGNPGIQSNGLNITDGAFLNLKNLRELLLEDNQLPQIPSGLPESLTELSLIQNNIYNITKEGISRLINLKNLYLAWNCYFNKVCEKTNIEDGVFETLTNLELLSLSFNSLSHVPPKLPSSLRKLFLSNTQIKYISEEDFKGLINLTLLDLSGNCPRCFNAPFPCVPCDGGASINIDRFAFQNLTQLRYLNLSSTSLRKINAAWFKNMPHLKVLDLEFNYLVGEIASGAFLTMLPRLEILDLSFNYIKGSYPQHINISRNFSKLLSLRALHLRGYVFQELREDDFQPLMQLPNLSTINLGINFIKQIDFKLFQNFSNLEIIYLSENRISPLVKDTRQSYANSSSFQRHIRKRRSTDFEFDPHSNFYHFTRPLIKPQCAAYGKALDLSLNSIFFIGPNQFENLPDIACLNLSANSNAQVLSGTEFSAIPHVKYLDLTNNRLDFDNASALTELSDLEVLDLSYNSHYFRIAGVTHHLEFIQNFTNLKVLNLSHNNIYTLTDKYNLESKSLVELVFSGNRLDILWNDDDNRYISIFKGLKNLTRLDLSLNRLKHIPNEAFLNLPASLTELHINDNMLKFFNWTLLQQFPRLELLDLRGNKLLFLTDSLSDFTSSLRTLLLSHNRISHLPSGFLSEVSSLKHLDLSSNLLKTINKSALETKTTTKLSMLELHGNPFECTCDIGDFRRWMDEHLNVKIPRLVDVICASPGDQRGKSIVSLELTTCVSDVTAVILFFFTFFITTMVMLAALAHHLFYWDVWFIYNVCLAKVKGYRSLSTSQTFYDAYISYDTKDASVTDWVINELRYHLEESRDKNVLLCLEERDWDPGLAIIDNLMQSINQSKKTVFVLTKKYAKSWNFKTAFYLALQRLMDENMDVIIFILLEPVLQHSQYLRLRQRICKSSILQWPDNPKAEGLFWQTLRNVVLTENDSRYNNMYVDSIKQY
Compound,Activity [1],Activity [2]
Nc1ccn([C@@H]2O[C@H](COP(=O)(S)O[C@H]3[C@@H](O)[C@H](n4cnc5c(N)ncnc54)O[C@@H]3CO)[C@@H](OP(=O)(S)OC[C@H]3O[C@@H](n4ccc(=O)[nH]c4=O)[C@H](O)[C@@H]3OP(=O)(S)OC[C@H]3O[C@@H](n4ccc(=O)[nH]c4=O)[C@H](O)[C@@H]3OP(=O)(S)OC[C@H]3O[C@@H](n4ccc5c(=O)[nH]c(N)nc54)[C@H](O)[C@@H]3OP(=O)(S)OC[C@H]3O[C@@H](n4cnc5c(N)ncnc54)[C@H](O)[C@@H]3OP(=O)(S)OC[C@H]3O[C@@H](n4cnc5c(N)ncnc54)[C@H](O)[C@@H]3OP(=O)(S)OC[C@H]3O[C@@H](n4ccc5c(=O)[nH]c(N)nc54)[C@H](O)[C@@H]3OP(=O)(S)OC[C@H]3O[C@@H](n4ccc(N)nc4=O)[C@H](O)[C@@H]3OP(=O)(S)OC[C@H]3O[C@@H](n4ccc(=O)[nH]c4=O)[C@H](O)[C@@H]3OP(=O)(S)OC[C@H]3O[C@@H](n4ccc(=O)[nH]c4=O)[C@H](O)[C@@H]3OP(=O)(S)OCC(O)COP(=O)(S)O[C@H]3[C@@H](O)[C@H](n4ccc(=O)[nH]c4=O)O[C@@H]3COP(=O)(S)O[C@H]3[C@@H](O)[C@H](n4ccc(=O)[nH]c4=O)O[C@@H]3COP(=O)(S)O[C@H]3[C@@H](O)[C@H](n4ccc(N)nc4=O)O[C@@H]3COP(=O)(S)O[C@H]3[C@@H](O)[C@H](n4ccc5c(=O)[nH]c(N)nc54)O[C@@H]3COP(=O)(S)O[C@H]3[C@@H](O)[C@H](n4cnc5c(N)ncnc54)O[C@@H]3COP(=O)(S)O[C@H]3[C@@H](O)[C@H](n4cnc5c(N)ncnc54)O[C@@H]3COP(=O)(S)O[C@H]3[C@@H](O)[C@H](n4ccc5c(=O)[nH]c(N)nc54)O[C@@H]3COP(=O)(S)O[C@H]3[C@@H](O)[C@H](n4ccc(=O)[nH]c4=O)O[C@@H]3COP(=O)(S)O[C@H]3[C@@H](O)[C@H](n4ccc(=O)[nH]c4=O)O[C@@H]3COP(=O)(S)O[C@H]3[C@@H](O)[C@H](n4ccc(N)nc4=O)O[C@@H]3COP(=O)(S)O[C@H]3[C@@H](O)[C@H](n4cnc5c(N)ncnc54)O[C@@H]3CO)[C@H]2O)c(=O)n1 (some centres undefined),Active,Active
Nc1ccn([C@@H]2O[C@H](COP(=O)(S)O[C@H]3[C@@H](O)[C@H](n4cnc5c(N)ncnc54)O[C@@H]3CO)[C@@H](OP(=O)(S)OC[C@H]3O[C@@H](n4ccc(=O)[nH]c4=O)[C@H](O)[C@@H]3OP(=O)(S)OC[C@H]3O[C@@H](n4ccc(=O)[nH]c4=O)[C@H](O)[C@@H]3OP(=O)(S)OC[C@H]3O[C@@H](n4ccc5c(=O)[nH]c(N)nc54)[C@H](O)[C@@H]3OP(=O)(S)OC[C@H]3O[C@@H](n4cnc5c(N)ncnc54)[C@H](O)[C@@H]3OP(=O)(S)OC[C@H]3O[C@@H](n4ccc(N)nc4=O)[C@H](O)[C@@H]3OP(=O)(S)OC[C@H]3O[C@@H](n4ccc5c(=O)[nH]c(N)nc54)[C@H](O)[C@@H]3OP(=O)(S)OC[C@H]3O[C@@H](n4cnc5c(N)ncnc54)[C@H](O)[C@@H]3OP(=O)(S)OC[C@H]3O[C@@H](n4ccc(=O)[nH]c4=O)[C@H](O)[C@@H]3OP(=O)(S)OC[C@H]3O[C@@H](n4ccc(=O)[nH]c4=O)[C@H](O)[C@@H]3OP(=O)(S)OCC(O)COP(=O)(S)O[C@H]3[C@@H](O)[C@H](n4ccc(=O)[nH]c4=O)O[C@@H]3COP(=O)(S)O[C@H]3[C@@H](O)[C@H](n4ccc(=O)[nH]c4=O)O[C@@H]3COP(=O)(S)O[C@H]3[C@@H](O)[C@H](n4cnc5c(N)ncnc54)O[C@@H]3COP(=O)(S)O[C@H]3[C@@H](O)[C@H](n4ccc5c(=O)[nH]c(N)nc54)O[C@@H]3COP(=O)(S)O[C@H]3[C@@H](O)[C@H](n4ccc(N)nc4=O)O[C@@H]3COP(=O)(S)O[C@H]3[C@@H](O)[C@H](n4cnc5c(N)ncnc54)O[C@@H]3COP(=O)(S)O[C@H]3[C@@H](O)[C@H](n4ccc5c(=O)[nH]c(N)nc54)O[C@@H]3COP(=O)(S)O[C@H]3[C@@H](O)[C@H](n4ccc(=O)[nH]c4=O)O[C@@H]3COP(=O)(S)O[C@H]3[C@@H](O)[C@H](n4ccc(=O)[nH]c4=O)O[C@@H]3COP(=O)(S)O[C@H]3[C@@H](O)[C@H](n4ccc(N)nc4=O)O[C@@H]3COP(=O)(S)O[C@H]3[C@@H](O)[C@H](n4cnc5c(N)ncnc54)O[C@@H]3CO)[C@H]2O)c(=O)n1 (some centres undefined),Active,Active
